Screens deposited in PubChem by several laboratories.
Shown are actives, neighbours in structure and some others; about 1.9% of the full set was active somewhere.
XiGFP reactiv: X-chromosome reactivation activator; XiGFP mouse fibroblasts, % GFP-positive cells imaging, 3 d; cells co-treated with 5-aza-dC sensitizer; scaled so ellipticine positive control = 100%; activation, % at 7.58 µM; actives 0.055% (n = 360,000);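 active = mean normalized replicate activation at least 10% and every replicate at or above 10%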
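System: XiGFP fibroblasts, SV40-immortalized. Medium: DMEM plus 5-aza-dC sensitizer. Doses: single point. Timing: 3 d treatment, 15 min room-temperature fixation. Control set: ellipticine 6 µM.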
Rin1-Abl PPI inh: inhibitors of human Rin1-Abl protein interaction. TR-FRET Rin1/Abl binding, biochemical. inhibition, % at 7.35 µM. actives 0.4% (n = 360,000); in the data active = inhibition above about 5%, passing the limit was not always enough
NadD block: blocks S. aureus nicotinate mononucleotide adenylyltransferase | actives 0.78% (n = 360,000) | inhibition, % at 20 µM | purified NadD enzyme, colorimetric absorbance read-out; in the data active = inhibition above about 26%
ABHD5-PLIN5 inh: ABHD5-PLIN5 protein interaction inhibition; Q00G26+Q8WTS1; Split G. princeps luciferase complementation, luminescence, 4 h; inhibition, % at 4 µM; actives 0.78% (n = 360,000); AID 602281;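 active = inhibition above the mean inhibition across every tested compound plus 3 SD, cut at about 22% in these data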
Rpn11 inh: blocks the human proteasome subunit Rpn11; inhibition, % at 20 µM; AID 588493; human 26S proteasome, Ub4-pepOG fluorescence polarization; 20S core pre-blocked with epoxomicin; actives 0.59% (n = 360,000);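 active = inhibition at 20 µM, scaled to each plate's controls, above about 33%, limit read from the data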
Rpn11 inh conf: confirmation of human proteasome Rpn11 inhibitors; shares compounds with Rpn11 inh; purified human 26S proteasome, Ub4-pepOG fluorescence polarization; proteasome pretreated with epoxomicin; inhibition, % at 20 µM; actives 29% (n = 1,900); AID 602318
MMP-2 inh: MMP-2 (human) inhibition counter-screen | shares compounds with Rpn11 inh | recombinant MMP-2, FRET peptide cleavage fluorescence | inhibition, % at 20 µM | AID 602330 | actives 4% (n = 1,900);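 also: human MMP-2 activated beforehand with APMA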
Target sequence (P08253 whole entry, looked up): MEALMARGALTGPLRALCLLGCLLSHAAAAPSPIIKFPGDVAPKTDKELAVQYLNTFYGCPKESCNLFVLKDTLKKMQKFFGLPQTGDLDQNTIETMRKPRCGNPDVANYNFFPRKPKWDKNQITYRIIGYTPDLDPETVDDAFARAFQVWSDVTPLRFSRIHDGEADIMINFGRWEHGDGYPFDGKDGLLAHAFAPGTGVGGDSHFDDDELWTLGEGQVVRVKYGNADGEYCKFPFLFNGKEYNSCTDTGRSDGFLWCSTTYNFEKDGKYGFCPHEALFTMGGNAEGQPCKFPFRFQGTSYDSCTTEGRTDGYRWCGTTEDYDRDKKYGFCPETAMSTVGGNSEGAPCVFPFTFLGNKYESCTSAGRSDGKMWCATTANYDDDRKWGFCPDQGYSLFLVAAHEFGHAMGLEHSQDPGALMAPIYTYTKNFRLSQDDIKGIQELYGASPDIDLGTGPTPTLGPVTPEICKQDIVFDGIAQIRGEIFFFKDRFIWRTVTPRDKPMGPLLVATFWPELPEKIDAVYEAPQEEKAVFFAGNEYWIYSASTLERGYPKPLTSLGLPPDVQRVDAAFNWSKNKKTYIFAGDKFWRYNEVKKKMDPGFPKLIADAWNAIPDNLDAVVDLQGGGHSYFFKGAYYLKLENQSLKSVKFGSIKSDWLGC
Thrombin FP: blocks bovine thrombin, flagging nonselective RPN11 hits | inhibition, % at 20 µM | bovine thrombin cleavage of Ub4-pepOG, fluorescence polarization | actives 13% (n = 1,900) | AID 602333 | shares compounds with Rpn11 inh;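 active = mean inhibition at least 40% at 20 µM, or signal 3 deviations below plate average, so some actives read negative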
Rin1-Abl confirm: confirmation of inhibitors of human Rin1-Abl interaction. inhibition, % at 7.35 µM. shares compounds with Rin1-Abl PPI inh. TR-FRET Rin1-Abl binding, purified proteins. actives 49% (n = 1,300). AID 602124; in the data active = inhibition above about 6.5%
GFP quench: quenches GFP fluorescence, counter-screen for Rin1-Abl inhibitors; inhibition, % at 6.75 µM; shares compounds with Rin1-Abl PPI inh; inhibitors/quenchers counterscreen; actives 8.5% (n = 1,300); AID 602125; in the data active = inhibition above about 6.5%;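 also: ABL1-eGFP fusion protein alone without its partner RIN1-SBP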
ABHD5-PLIN5 conf: confirmation of human ABHD5-PLIN5 interaction inhibitors | actives 67% (n = 2,200) | biochemical ABHD5-PLIN5 interaction, luminescence | shares compounds with ABHD5-PLIN5 inh | inhibition, % at 4 µM; in the data active = inhibition above about 23%
HNF4 counter: active in HNF4 split-luciferase counter-screen for ABHD5-PLIN5 inhibitors; AID 651674; HNF4 dimerization, luminescence, biochemical; inhibition, % at 4 µM; actives 77% (n = 2,200); shares compounds with ABHD5-PLIN5 inh;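 active = mean inhibition across replicate wells exceeding the computed hit threshold, cut at about 13% in these data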;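 also: light from luciferase halves that rejoin when HNF4 fusion proteins dimerize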
Each line names hits and unclear results; the compound was inactive in the other large screens (follow-up assays come after a bar, where shown). Rule as the data show it, unless noted: active = inhibition above about 40%; inactive = the rest.

O=C(C[C@H]1CC[C@@H](NC(=O)c2ccc(F)cc2)[C@H](CO)O1)NCCc1ccccc1	none (no result: Rin1-Abl PPI inh, NadD block, ABHD5-PLIN5 inh, Rpn11 inh)
CCc1nnc(NC(=O)C2CSC3(C)CCC(=O)N23)s1 (stereo not drawn)	none
OCCN1CCN(Cc2cc(Cl)c3cccnc3c2O)CC1	none (no result: XiGFP reactiv)
N#CC(C#N)=Cc1ccc(-c2ccc(S(=O)(=O)N=C(N)N)cc2)o1	ABHD5-PLIN5 inh 28, Rpn11 inh 46 | Rpn11 inh conf inactive | MMP-2 inh 76 | Thrombin FP inactive | ABHD5-PLIN5 conf 41 | HNF4 counter 35
O=C1NC(=Nc2ccccc2)S/C1=C\C=C\c1ccco1	ABHD5-PLIN5 inh 25, Rpn11 inh 58 | Rpn11 inh conf inactive | MMP-2 inh 52 | Thrombin FP inactive | ABHD5-PLIN5 conf 36 | HNF4 counter 55
O=C(NC(=S)Nc1ccccc1O)c1cncc(Br)c1	Rpn11 inh 48 | Rpn11 inh conf inactive | MMP-2 inh inactive | Thrombin FP inactive
O=C(CCN1CCc2ccccc2C(c2ccccc2)C1)c1ccc2c(c1)OCCO2 (stereo not drawn)	ABHD5-PLIN5 inh 26, Rpn11 inh 57 (no result: XiGFP reactiv) | Rpn11 inh conf inactive | MMP-2 inh inactive | Thrombin FP inactive | ABHD5-PLIN5 conf 23 | HNF4 counter 86
COc1ccc(-n2cc(CN[C@H]3CCCCNC3=O)c(-c3cccc(F)c3)n2)cc1	none
CC(C)(C)n1ncc2c(=O)n(Cc3cccc(Cn4cnc5c(cnn5C(C)(C)C)c4=O)c3F)cnc21	none
N#C/C(=C\c1ccc(O)c(O)c1)C(=O)Nc1ccccc1	Rpn11 inh 56 | Rpn11 inh conf 91 | MMP-2 inh inactive | Thrombin FP inactive
CN1CCCN(C(=O)C2CCC(C(=O)N3CCCN(C)CC3)CC2)CC1 (stereo not drawn)	none
O=C(O)C[C@@H]1C[C@@H]2c3cc(NC(=O)C4CCOCC4)ccc3O[C@@H]2[C@@H](CO)O1	none (no result: Rin1-Abl PPI inh, NadD block, ABHD5-PLIN5 inh, Rpn11 inh)
CC(C)(C)S(=O)N1Cc2cc(C(=O)N[C@@H]3CCN(Cc4ccccc4)C3)nc(-c3cccc(-c4cc5ccccc5o4)c3)c2[C@@H]1CCO (stereo partly drawn)	ABHD5-PLIN5 inh 26, Rpn11 inh 68 | Rpn11 inh conf inactive | MMP-2 inh inactive | Thrombin FP inactive | ABHD5-PLIN5 conf inactive | HNF4 counter inactive
O=C(O)CC(C(=O)O)N1C(=O)/C(=C/C=C/c2ccco2)SC1=S (stereo not drawn)	Rin1-Abl PPI inh 18, Rpn11 inh 64 | Rpn11 inh conf 97 | MMP-2 inh 59 | Thrombin FP inactive | Rin1-Abl confirm 11 | GFP quench 13
Cc1nc2ccc(NC(=O)[C@@H](NC(=O)c3c(F)cccc3F)C(C)C)cc2s1	Rpn11 inh 50 | Rpn11 inh conf 58 | MMP-2 inh inactive | Thrombin FP 70
O=C(Nc1nnc(Cc2c[nH]c3ccccc23)s1)c1ccc(Cl)cc1Cl	Rpn11 inh 42 | Rpn11 inh conf inactive | MMP-2 inh inactive | Thrombin FP inactive
C[C@H](CO)N1C[C@H](C)[C@@H](CN(C)S(=O)(=O)c2ccccc2)Oc2ccc(NC(=O)Cc3cn(C)c4ccccc34)cc2C1=O	none (no result: Rin1-Abl PPI inh, NadD block, ABHD5-PLIN5 inh, Rpn11 inh)
CC[n+]1c(/C=C2\Sc3ccccc3N2C)ccc2cccc(C)c21	XiGFP reactiv 105, ABHD5-PLIN5 inh 24, Rpn11 inh 102 | Rpn11 inh conf 96 | MMP-2 inh inactive | Thrombin FP 157 | ABHD5-PLIN5 conf 23 | HNF4 counter 26
Cc1ccc(C)n1-c1ccc(C(=O)/C=C/N(C)C)cc1	Rpn11 inh 50 | Rpn11 inh conf inactive | MMP-2 inh inactive | Thrombin FP inactive
CC1CCN(CCCNC(=O)c2coc3nc4ccccc4nc23)CC1	none (no result: XiGFP reactiv)
COc1ccc(-n2ccc(=O)c(C(=O)Nc3ccc(S(=O)(=O)Nc4nccs4)cc3)n2)cc1	Rpn11 inh 48 | Rpn11 inh conf inactive | MMP-2 inh 68 | Thrombin FP inactive
CC1(C(=O)Nc2cccc(NS(C)(=O)=O)c2)Cc2c(-c3cccc(C(N)=O)c3)ccnc2O1 (stereo not drawn)	none
O=C(NCCCN1CCCCCC1)c1ccc2c(Cl)c3c(nc2c1)CCCC3	Rpn11 inh 75 | Rpn11 inh conf inactive | MMP-2 inh inactive | Thrombin FP inactive
O=C1N/C(=C/c2ccc(N3CCOCC3)o2)C(=O)N1c1ccccc1	ABHD5-PLIN5 inh 80, Rpn11 inh 59 | Rpn11 inh conf 166 | MMP-2 inh inactive | Thrombin FP 166 | ABHD5-PLIN5 conf 63 | HNF4 counter 99
C[C@H](CO)N1C[C@H](C)[C@@H](CN(C)C(=O)Nc2ccc3c(c2)OCO3)Oc2ccc(NC(=O)Cc3cn(C)c4ccccc34)cc2C1=O	none (no result: Rin1-Abl PPI inh, NadD block, ABHD5-PLIN5 inh, Rpn11 inh)
CC(C)c1cn(CC[C@@H]2CC[C@H](NC(=O)C3CCOCC3)[C@H](CO)O2)nn1	none (no result: Rin1-Abl PPI inh, NadD block, ABHD5-PLIN5 inh, Rpn11 inh)
COc1ccccc1-c1csc(-n2ncc(C#N)c2N)n1	Rpn11 inh 92 | Rpn11 inh conf 45 | MMP-2 inh 50 | Thrombin FP inactive
Oc1c(CN2CCCCC2)cc(COCc2ccccc2)c2cccnc12	Rin1-Abl PPI inh 14, Rpn11 inh 76 (no result: XiGFP reactiv) | Rpn11 inh conf inactive | MMP-2 inh inactive | Thrombin FP inactive | Rin1-Abl confirm inactive | GFP quench inactive
CCC(=O)N1CC2(C1)CN(C(C)=O)[C@@H](CO)c1[nH]c3cc(OC)ccc3c12	none (no result: Rin1-Abl PPI inh, NadD block, ABHD5-PLIN5 inh, Rpn11 inh)
CC(C)(C)c1ccc(Oc2ccc(N)cn2)cc1	Rpn11 inh 56 | Rpn11 inh conf inactive | MMP-2 inh inactive | Thrombin FP inactive
C/C=C/c1ccc2c(c1)O[C@H](CN(C)C(=O)C1CCC1)[C@@H](C)CN([C@H](C)CO)S2(=O)=O	none (no result: Rin1-Abl PPI inh, NadD block, ABHD5-PLIN5 inh, Rpn11 inh)
